# In ChEMBL document CHEMBL1145495, “Polyamine effects on antibiotic susceptibility in bacteria” (2007):
# Columns and labels:
# [1] = tested on: Staphylococcus aureus; test: Antibacterial activity against Staphylococcus aureus N315 after 14 to 16 hrs by broth dilution method; format: functional
# Summary of the method: (§1)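 CLSI broth dilution in cation-adjusted Mueller-Hinton broth with serial twofold dilutions, with or without spermine or spermidine added. Overnight cultures were diluted in saline to OD600 0.1–0.12, and about 10^5 CFU were inoculated. Incubation was 14–16 h at 37°C. MIC was confirmed in three independent experiments. E. coli acrA mutants were tested with 1 mM spermine; P. aeruginosa isolates with 1 mM spermine or 20 mM spermidine.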
# [2] = tested on: Staphylococcus aureus; test: Antibacterial activity against Staphylococcus aureus Mu50 after 14 to 16 hrs by broth dilution method; format: functional
# [3] = tested on: Staphylococcus aureus; test: Antibacterial activity against Staphylococcus aureus ATCC 3556 after 14 to 16 hrs by broth dilution method; format: functional
# [4] = tested on: Escherichia coli; test: Antibacterial activity against Escherichia coli K10 after 14 to 16 hrs by broth dilution method; format: functional
# [5] = tested on: Escherichia coli; test: Antibacterial activity against Escherichia coli K12 after 14 to 16 hrs by broth dilution method; format: functional
# [6] = tested on: Escherichia coli; test: Antibacterial activity against Escherichia coli C921-61 after 14 to 16 hrs by broth dilution method; format: functional
# [7] = tested on: Salmonella typhimurium; test: Antibacterial activity against Salmonella enterica serovar Typhimurium LT2 after 14 to 16 hrs by broth dilution method; format: functional, Salmonella enterica subsp. enterica serovar Typhimurium
# [8] = tested on: Pseudomonas aeruginosa; test: Antibacterial activity against streptomycin-resistant Pseudomonas aeruginosa DK100 after 14 to 16 hrs by broth dilution method; format: functional; summary of the method: as §1
# [9] = tested on: Pseudomonas aeruginosa; test: Antibacterial activity against streptomycin and gentamycin-resistant Pseudomonas aeruginosa DK101 containing oprD mutant after 14 to 16 hrs by broth dilution method; format: functional; summary of the method: as §1
# [10] = tested on: Pseudomonas aeruginosa; test: Antibacterial activity against Pseudomonas aeruginosa DK101 containing pAU48 expressing oprD after 14 to 16 hrs by broth dilution method; format: functional
# [11] = tested on: Escherichia coli; test: Antibacterial activity against Escherichia coli W4573 assessed as inhibition of AcrAB efflux pump after 14 to 16 hrs by broth dilution method; format: functional
# [12] = tested on: Escherichia coli; test: Antibacterial activity against Escherichia coli N43 acrA mutant assessed as inhibition of AcrAB efflux pump after 14 to 16 hrs by broth dilution method; format: functional; summary of the method: as §1
# [13] = tested on: Escherichia coli; test: Antibacterial activity against Escherichia coli N818 delta acrA mutant assessed as inhibition of AcrAB efflux pump after 14 to 16 hrs by broth dilution method; format: functional; summary of the method: as §1
# [14] = tested on: Pseudomonas aeruginosa; test: Antibacterial activity against Pseudomonas aeruginosa PAO1 after 14 to 16 hrs by broth dilution method; format: functional
# [15] = tested on: Pseudomonas aeruginosa; test: Antibacterial activity against Pseudomonas aeruginosa F4980 after 14 to 16 hrs by broth dilution method; format: functional; summary of the method: as §1
# [16] = tested on: Pseudomonas aeruginosa; test: Antibacterial activity against Pseudomonas aeruginosa F66336 after 14 to 16 hrs by broth dilution method; format: functional
# [17] = tested on: Pseudomonas aeruginosa; test: Antibacterial activity against Pseudomonas aeruginosa H4563 after 14 to 16 hrs by broth dilution method; format: functional
# [18] = tested on: Pseudomonas aeruginosa; test: Antibacterial activity against Pseudomonas aeruginosa M22152 after 14 to 16 hrs by broth dilution method; format: functional; summary of the method: as §1
# [19] = tested on: Pseudomonas aeruginosa; test: Antibacterial activity against Pseudomonas aeruginosa M37310 after 14 to 16 hrs by broth dilution method; format: functional
# [20] = tested on: Pseudomonas aeruginosa; test: Antibacterial activity against Pseudomonas aeruginosa M38100A after 14 to 16 hrs by broth dilution method; format: functional
# [21] = tested on: Pseudomonas aeruginosa; test: Antibacterial activity against Pseudomonas aeruginosa M38100B after 14 to 16 hrs by broth dilution method; format: functional
# [22] = tested on: Pseudomonas aeruginosa; test: Antibacterial activity against Pseudomonas aeruginosa T2095 after 14 to 16 hrs by broth dilution method; format: functional
# [23] = tested on: Pseudomonas aeruginosa; test: Antibacterial activity against Pseudomonas aeruginosa T5177 after 14 to 16 hrs by broth dilution method; format: functional; summary of the method: as §1
# [24] = tested on: Pseudomonas aeruginosa; test: Antibacterial activity against Pseudomonas aeruginosa T6268 after 14 to 16 hrs by broth dilution method; format: functional
# [25] = tested on: Pseudomonas aeruginosa; test: Antibacterial activity against Pseudomonas aeruginosa T15464 after 14 to 16 hrs by broth dilution method; format: functional; summary of the method: as §1
Compound,MIC [1],MIC [2],MIC [3],MIC [4],MIC [5],MIC [6],MIC [7],also measured
Cc1onc(-c2ccccc2Cl)c1C(=O)N[C@@H]1C(=O)N2[C@@H]1SC(C)(C)[C@@H]2C(=O)O [CLOXACILLIN],8 µg/mL,≥ 512 µg/mL,0.12 µg/mL,–,–,–,–,–
CC[C@H]1OC(=O)[C@H](C)[C@@H](O[C@H]2C[C@@](C)(OC)[C@@H](O)[C@H](C)O2)[C@H](C)[C@@H](O[C@@H]2O[C@H](C)C[C@H](N(C)C)[C@H]2O)[C@](C)(O)C[C@@H](C)C(=O)[C@H](C)[C@@H](O)[C@]1(C)O [ERYTHROMYCIN],–,–,–,64 µg/mL,64 µg/mL,64 µg/mL,64 µg/mL,–
CC(=O)O[C@H]1C[C@@]2(C)[C@@H](C[C@@H](O)[C@H]3[C@@]4(C)CC[C@@H](O)[C@@H](C)[C@@H]4CC[C@@]32C)/C1=C(\CCC=C(C)C)C(=O)O [FUSIDIC ACID],–,–,–,> 1020 µg/mL,1020 µg/mL,1020 µg/mL,> 1020 µg/mL,–
C[C@@H](O)[C@H]1C(=O)N2C(C(=O)O)=C(SCCNC=N)C[C@H]12 [IMIPENEM ANHYDROUS],–,–,–,–,–,–,–,MIC [8]: 4 µg/mL; MIC [9]: 32 µg/mL; MIC [10]: 0.5 µg/mL
NC[C@H]1O[C@H](O[C@H]2[C@H](O)[C@@H](O[C@H]3O[C@H](CO)[C@@H](O)[C@H](N)[C@H]3O)[C@H](N)C[C@@H]2N)[C@H](O)[C@@H](O)[C@@H]1O [KANAMYCIN],–,–,–,2 µg/mL,4 µg/mL,4 µg/mL,4 µg/mL,–
CO[C@@H]1[C@@H](OC(N)=O)[C@@H](O)[C@H](Oc2ccc3c(O)c(NC(=O)c4ccc(O)c(CC=C(C)C)c4)c(=O)oc3c2C)OC1(C)C [NOVOBIOCIN],–,–,–,> 1020 µg/mL,> 1020 µg/mL,512 µg/mL,> 1020 µg/mL,–
CC1(C)S[C@@H]2[C@H](NC(=O)Cc3ccccc3)C(=O)N2[C@H]1C(=O)O [PENICILLIN G],32 µg/mL,32 µg/mL,≤ 0.06 µg/mL,64 µg/mL,64 µg/mL,–,16 µg/mL,–
CCN1CCN(C(=O)N[C@@H](C(=O)N[C@@H]2C(=O)N3[C@@H]2SC(C)(C)[C@@H]3C(=O)O)c2ccccc2)C(=O)C1=O [PIPERACILLIN],32 µg/mL,128 µg/mL,0.5 µg/mL,2 µg/mL,2 µg/mL,2 µg/mL,4 µg/mL,–
CN[C@@H]1[C@H](O)[C@H](NC)[C@H]2O[C@@]3(O)C(=O)C[C@@H](C)O[C@H]3O[C@@H]2[C@H]1O [SPECTINOMYCIN],–,–,–,16 µg/mL,16 µg/mL,16 µg/mL,32 µg/mL,–
NCCCNCCCCNCCCN [SPERMINE],4 mM,4 mM,4 mM,1 mM,> 16 mM,> 16 mM,2 mM,–
CN(C)[C@@H]1C(O)=C(C(N)=O)C(=O)[C@@]2(O)C(O)=C3C(=O)c4c(O)cccc4[C@@](C)(O)[C@H]3C[C@@H]12 [TETRACYCLINE],0.12 µg/mL,32 µg/mL,0.12 µg/mL,8 µg/mL,8 µg/mL,2 µg/mL,2 µg/mL,MIC [11]: 2 µg/mL; MIC [12]: 0.5 µg/mL; MIC [13]: 0.5 µg/mL
CC1(C)S[C@@H]2[C@H](NC(=O)[C@H](C(=O)O)c3ccsc3)C(=O)N2[C@H]1C(=O)O [TICARCILLIN],32 µg/mL,512 µg/mL,1 µg/mL,8 µg/mL,8 µg/mL,4 µg/mL,4 µg/mL,–
POLYMYXIN B,64 µg/mL,128 µg/mL,64 µg/mL,0.5 µg/mL,0.25 µg/mL,0.5 µg/mL,–,MIC ([7]; Salmonella enterica subsp. enterica serovar Typhimurium): 0.5 µg/mL; MIC [14]: 1 µg/mL; MIC [15]: 0.25 µg/mL; MIC [16]: 0.125 µg/mL; MIC [17]: 0.125 µg/mL; MIC [18]: 0.5 µg/mL; MIC [19]: 0.125 µg/mL; MIC [20]: < 0.06 µg/mL; MIC [21]: 16 µg/mL; MIC [22]: 0.125 µg/mL; MIC [23]: 0.5 µg/mL; MIC [24]: 1 µg/mL; MIC [25]: 0.5 µg/mL; MIC [8]: 0.5 µg/mL; MIC [9]: 0.5 µg/mL; MIC [10]: 0.5 µg/mL
